Data reported in ChEMBL document CHEMBL1154865, “Sesquiterpenes and dimeric sesquiterpenoids from Sarcandra glabra” (J Nat Prod, 2010).
Active and inactive are the calls of the source. The calls are words filed in the database; no cut-off is given here.

Key:
Type in all cases: functional, cell-based
Bel-7402 = assay: Cytotoxicity against human Bel7402 cells after 72 hrs by SRB assay
Summary of the method: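 Cell growth read out by SRB (sulforhodamine B) staining, with pseudolaric acid B as the positive control. BEL-7402 is a human hepatocarcinoma line.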

HL-60 = assay: Cytotoxicity against human HL60 cells after 72 hrs by MTT assay; conditions: HL-60, 72 h
Summary of the method: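 HL-60 cell line tested by the MTT method, with pseudolaric acid B run alongside as positive control; activity expressed as IC50 in µM.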

A549 = assay: Cytotoxicity against human A549 cells after 72 hrs by SRB assay; conditions: A549, 72 h

In the case of `C/C=C(\C)C(=O)OC[C@]1(O)[C@H]2C[C@H]2[C@]2(C)[C@@H]3C[C@@]4(O)C5=C(/C(=C(\C)C(=O)OC)C(=O)[C@H](O)[C@@]5(C)[C@@H]5C[C@@H]54)[C@@]34OC(=O)C(COC(C)=O)=C4C[C@@H]12`, the Activity (Bel-7402) is reported as “inactive”.
For `C/C=C(\C)C(=O)OC[C@]1(O)[C@H]2C[C@H]2[C@]2(C)[C@@H]3C[C@@]4(O)C5=C(C6=C(C)C(=O)O[C@]6(O)[C@H](O)[C@@]5(C)[C@@H]5C[C@@H]54)[C@@]34OC(=O)C(COC(C)=O)=C4C[C@@H]12`, the Activity (Bel-7402) was “inactive”.
In the case of `C=C1[C@H]2C[C@H]2[C@]2(C)C[C@@H]3OC(=O)C(C)=C3C[C@]12O`, the Activity (Bel-7402) is reported as “inactive”.
In the case of `CC1=CC[C@@H](O)[C@]2(C)C[C@@H]3OC(=O)C(C)=C3C[C@@H]12`, the Activity (Bel-7402) is reported as “inactive”.
In the case of `COC(=O)C1=CC[C@@]23CC[C@@H]([C@@](C)(/C=C/C=C(\C)C(=O)O)OC2=O)[C@@]3(OC(C)=O)CC1` [PSEUDOLARIC ACID B], the IC50 (Bel-7402; Bel-7402, 72 h) is reported as 1.3 µM, the IC50 (HL-60) is reported as 4.2 µM and the IC50 (A549) is reported as 1.6 µM.
`C/C=C(\C)C(=O)OC[C@]1(O)[C@H]2C[C@H]2[C@]2(C)[C@@H]3CC4=C5[C@H](/C(=C(\C)C(=O)OC)C(=O)[C@H](O)[C@@]5(C)[C@@H]5C[C@H]45)[C@@]34OC(=O)C(C)=C4C[C@@H]12` [SARCANDROLIDE A] was tested, and the Activity (Bel-7402) was “inactive”, the IC50 (HL-60) was 3.1 µM and the IC50 (A549) was 7.2 µM.
With `COC(=O)/C(C)=C1\C(=O)[C@H](O)[C@]2(C)C3=C(C[C@@H]4[C@]5(OC(=O)C(CO)=C5C[C@H]5[C@](O)(COC(=O)/C(C)=C/CO)[C@H]6C[C@H]6[C@]45C)[C@H]31)[C@H]1C[C@H]12` [SARCANDROLIDE B] the Activity (Bel-7402) was “inactive” and the IC50 (HL-60) was 8.4 µM.
`COC(=O)/C(C)=C1\C(=O)[C@H](O)[C@]2(C)C3=C(C[C@@H]4[C@]5(OC(=O)C6=C5C[C@H]5[C@](O)(COC(=O)/C(C)=C/COC(=O)[C@@H](OC(C)=O)CC(=O)OC6)[C@H]6C[C@H]6[C@]45C)[C@H]31)[C@H]1C[C@H]12` [SARCANDROLIDE C] was tested, and the Activity (Bel-7402) was “inactive”, the IC50 (HL-60) was 8.5 µM and the IC50 (A549) was 4.7 µM.
